pIC50: −log10 of the molar value. Where “and” joins values, the source holds several entries; their conditions need not be identical. Identical values can stand only once. Calls of active or inactive are those of the source. The rule behind the calls is not given here.
Legend:
KB/VCR [1] = experiment: Reversal of P-glycoprotein-mediated vincristine-resistance in human KB/VCR cells expressing Pgp assessed as ratio of adriamycin IC50 to adriamycin IC50 in presence of compound at 16 uM after 48 hrs by MTT assay; format: cell-based
Outline: (§1)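 Cells were exposed for 48 h to VCR or ADR alone, or to VCR or ADR combined with a fixed concentration of modulator. Verapamil (16 µM) served as the reference agent. […] RF = IC50 of drug alone / IC50 with modulator. Means ± SD of three experiments.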

KB [2] = experiment: Potentiation of vincristine-induced cytotoxicity against human KB cells at 16 uM after 48 hrs by MTT assay; format: functional; outline: as §1
KB [3] = experiment: Potentiation of adriamycin-induced cytotoxicity against human KB cells at 16 uM after 48 hrs by MTT assay; format: functional; outline: as §1
KB/VCR [4] = experiment: Reversal of P-glycoprotein-mediated vincristine-resistance in human KB/VCR cells expressing Pgp assessed as ratio of vincristine IC50 to vincristine IC50 in presence of compound at 16 uM after 48 hrs by MTT assay; format: cell-based; outline: as §1
KB/VCR (human) = settings: 4 to 16 uM
[5] = Cytotoxicity against human KB/VCR cells expressing Pgp after 48 hrs by MTT assay; format: functional, cell-based
Outline: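 KB/VCR cells were kept in 200 ng/mL VCR and moved to drug-free medium for at least one week before use. Cells were exposed to graded compound concentrations for 48 h, with DMSO-treated cells as controls. Viability was read by MTT. IC50 values are means of three experiments.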

KB/VCR [6] = experiment: Reversal of P-glycoprotein-mediated vincristine-resistance in human KB/VCR cells expressing Pgp assessed as ratio of vincristine IC50 to vincristine IC50 in presence of compound at 4 uM after 48 hrs by MTT assay; format: cell-based
Outline: (§2)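 Cells were exposed for 48 h to VCR or ADR alone, or to VCR or ADR combined with a fixed concentration of modulator. RF = IC50 of drug alone / IC50 with modulator. Means ± SD of three experiments.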

KB [7] = experiment: Cytotoxicity against human KB cells after 48 hrs by MTT assay; format: functional, cell-based
KB/VCR [8] = experiment: Reversal of P-glycoprotein-mediated vincristine-resistance in human KB/VCR cells expressing Pgp assessed as ratio of vincristine IC50 to vincristine IC50 in presence of compound at 8 uM after 48 hrs by MTT assay; format: cell-based; outline: as §2
KB/VCR [9] = experiment: Reversal of P-glycoprotein-mediated vincristine-resistance in human KB/VCR cells expressing Pgp assessed as ratio of adriamycin IC50 to adriamycin IC50 in presence of compound at 8 uM after 48 hrs by MTT assay; format: cell-based; outline: as §1
KB/VCR [10] = experiment: Induction of apoptosis in human KB/VCR cells expressing Pgp assessed as morphological changes using DAPI staining at 16 uM after 48 hrs by fluorescence microscopic analysis; format: functional, cell-based
Outline: (§3)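 KB/VCR cells were treated for 48 h with modulator (16 µM), VCR (0.2 µM), or both. Cells were fixed in 4% paraformaldehyde for 10 min, permeabilized with 0.1% Triton X-100, and stained with DAPI (1:2000) for 10 min. Condensed or fragmented nuclei were scored by fluorescence microscopy.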

KB [11] = experiment: Potentiation of adriamycin-induced cytotoxicity against human KB cells at 8 uM after 48 hrs by MTT assay; format: functional; outline: as §1
KB [12] = experiment: Induction of rhodamine-123 accumulation in human KB cells at […] after 1 hr by flow cytometry; format: functional, cell-based
Outline: (§4)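 Cells were pretreated with modulator at 4, 8 or 16 µM, or DMSO, for 1 h. Rh123 (5 µM) was then added for a further 1 h at 37 °C in the dark. Cells were washed and resuspended in ice-cold PBS. Rh123 fluorescence was read by flow cytometry using 488 nm excitation and a 530 nm band-pass filter. Means ± SD of three independent experiments, compared with DMSO-treated cells.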

KB/VCR [13] = experiment: Induction of apoptosis in human KB/VCR cells expressing Pgp assessed as up-regulation of Bax expression at 16 uM after 48 hrs by Western blotting; format: functional, cell-based
Outline: (§5)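 KB/VCR cells were treated for 48 h with modulator (16 µM), VCR (0.2 µM), or both. Cells were lysed in RIPA buffer containing protease and phosphatase inhibitors. Protein was separated by SDS–PAGE and transferred to PVDF. Membranes were blocked in 5% milk/TBST and probed overnight with anti-Bcl-2 or anti-Bax, then an HRP secondary. GAPDH served as loading control, with ECL detection.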

KB [14] = experiment: Potentiation of adriamycin-induced cytotoxicity against human KB cells at 4 uM after 48 hrs by MTT assay; format: functional; outline: as §1
KB/VCR [15] = experiment: Inhibition of P-gp-mediated rhodamine-123 efflux in human KB/VCR cells at 6 uM after 1 hr by flow cytometry; format: cell-based
Outline: (§6)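 For efflux, cells were loaded with 5 µM Rh123 together with modulator or verapamil for 60 min at 37 °C. Cells were washed three times in Rh123-free medium and collected at 15, 30, 45, 60, 90 and 120 min after wash-out. They were resuspended in ice-cold PBS, and remaining Rh123 fluorescence was measured by flow cytometry.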

KB/VCR [16] = experiment: Reversal of P-gp-mediated multidrug-resistance in human KB/VCR cells assessed as increase in intracellular rhodamine-123 accumulation after 1 hr by flow cytometry relative to control; format: cell-based; outline: as §4
KB [17] = experiment: Potentiation of vincristine-induced cytotoxicity against human KB cells at 4 uM after 48 hrs by MTT assay; format: functional; outline: as §1
KB [18] = experiment: Potentiation of vincristine-induced cytotoxicity against human KB cells at 8 uM after 48 hrs by MTT assay; format: functional; outline: as §1
KB/VCR [19] = experiment: Induction of apoptosis in human KB/VCR cells expressing Pgp assessed as down-regulation of Bcl-2 expression at 16 uM after 48 hrs by Western blotting; format: functional, cell-based; outline: as §5
KB/VCR [20] = experiment: Reversal of P-glycoprotein-mediated vincristine-resistance in human KB/VCR cells expressing Pgp assessed as ratio of adriamycin IC50 to adriamycin IC50 in presence of compound at 4 uM after 48 hrs by MTT assay; format: cell-based; outline: as §1
KB/VCR [21] = experiment: Inhibition of P-gp-mediated rhodamine-123 efflux in human KB/VCR cells at 6 uM after 2 hrs by flow cytometry; format: cell-based; outline: as §6
KB/VCR [22] = experiment: Reversal of P-glycoprotein-mediated vincristine-resistance in human KB/VCR cells expressing Pgp assessed as ratio of vincristine IC50 to vincristine IC50 in presence of compound at 4 uM after 48 hrs by MTT assay
KB/VCR [23] = experiment: Reversal of P-gp-mediated multidrug-resistance in human KB/VCR cells assessed as increase in intracellular adriamycin accumulation at 8 uM after 1 hr by flow cytometry relative to control; format: cell-based
Outline: (§7)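 Cells were incubated with ADR at 3 µg/mL, alone or with modulator at 4, 8 or 16 µM, for 1 h at 37 °C. The reaction was stopped in an ice-water bath, and cells were washed twice with ice-cold PBS. Intracellular ADR fluorescence was measured by flow cytometry as mean intensity and expressed relative to DMSO-treated control cells.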

KB [24] = experiment: Induction of adriamycin accumulation in human KB cells at […] after 1 hr by flow cytometry; format: functional, cell-based; outline: as §7
KB/VCR [25] = experiment: Reversal of P-gp-mediated multidrug-resistance in human KB/VCR cells assessed as increase in intracellular adriamycin accumulation at 16 uM after 1 hr by flow cytometry relative to control; format: cell-based; outline: as §7
KB/VCR [26] = experiment: Reversal of P-gp-mediated multidrug-resistance in human KB/VCR cells assessed as increase in intracellular adriamycin accumulation at 4 uM after 1 hr by flow cytometry relative to control; format: cell-based; outline: as §7
KB/VCR [27] = experiment: Induction of apoptosis in human KB/VCR cells expressing Pgp assessed as down-regulation of Bcl-2 expression at 0.2 uM after 48 hrs by Western blotting; format: functional, cell-based; outline: as §5
KB/VCR [28] = experiment: Induction of apoptosis in human KB/VCR cells expressing Pgp assessed as up-regulation of Bax expression at 0.2 uM after 48 hrs by Western blotting; format: functional, cell-based; outline: as §5
KB/VCR [29] = experiment: Induction of apoptosis in human KB/VCR cells expressing Pgp assessed as morphological changes using DAPI staining at 0.2 uM after 48 hrs by fluorescence microscopic analysis; format: functional, cell-based; outline: as §3

SMILES: COc1ccc(CCN(C)CCCC(C#N)(c2ccc(OC)c(OC)c2)C(C)C)cc1OC (stereo unspecified)
- fold change (FC) (KB/VCR [1]): 5.32
- fold change (FC) (KB [2]): 1.29
- fold change (FC) (KB [3]): 1.06
- fold change (FC) (KB/VCR [4]): 8.85
- inhibition (KB/VCR (human)): inactive

SMILES: Oc1ccc2cc1Oc1ccc(cc1)/C=C/c1cccc(O)c1Oc1cccc(c1)CC2 [DEHYDROMARCHANTIN C]
- pIC50 ([5]; Homo sapiens, KB/VCR, 48 h): 4.06
- fold change (FC) (KB/VCR [6]): 2.16
- fold change (FC) (KB/VCR [4]): 5.95
- pIC50 (KB [7]): 4.08
- fold change (FC) (KB/VCR [8]): 3.51

SMILES: COc1ccc2cc1Oc1ccc(cc1)CCc1cccc(OC)c1Oc1cccc(c1)CC2 [DIMETHYL ETHER MARCHANTIAN C]
- fold change (FC) (KB/VCR [1]): 6.06
- fold change (FC) (KB/VCR [9]): 4.2
- Activity (KB/VCR [10]): inactive
- fold change (FC) (KB [2]): 1.54
- fold change (FC) (KB [3]): 0.91
- fold change (FC) (KB [11]): 1.15
- pIC50 ([5]; Homo sapiens, KB/VCR, 48 h): 4.02
- Activity (KB [12]): inactive
- Activity (KB/VCR [13]): inactive
- fold change (FC) (KB [14]): 1.02
- fold change (FC) (KB/VCR [6]): 4.78
- fold change (FC) (KB/VCR [4]): 7.53
- pIC50 (KB [7]): 4.02
- inhibition (KB/VCR [15]): Active
- Activity (KB/VCR [16]): Dose-dependent effect
- fold change (FC) (KB [17]): 1.17
- fold change (FC) (KB/VCR [8]): 2.57 and 6.76
- fold change (FC) (KB [18]): 1.33
- Activity (KB/VCR [19]): inactive
- fold change (FC) (KB/VCR [20]): 3.96
- inhibition (KB/VCR [21]): inactive

SMILES: COc1ccc2cc1Oc1ccc(cc1)/C=C/c1cccc(OC)c1Oc1cccc(c1)CC2 [DIMETHYLETHER DEHYDROMARCHANTIN C]
- fold change (FC) (KB/VCR [4]): 3.1
- pIC50 (KB [7]): 4.03
- fold change (FC) (KB/VCR [22]): 2.47

SMILES: COc1cccc2c1C(=O)c1c(O)c3c(c(O)c1C2=O)C[C@@](O)(C(=O)CO)C[C@@H]3O[C@H]1C[C@H](N)[C@H](O)[C@H](C)O1.Cl [DOXORUBICIN HYDROCHLORIDE]
- IC50 ([5]; Homo sapiens, KB/VCR, 48 h): 49.7 µg/mL
- IC50 (KB [7]): 1.66 µg/mL
- fold change (FC) (KB/VCR [23]): 2.8
- Activity (KB [24]): inactive
- fold change (FC) (KB/VCR [25]): 5.7
- fold change (FC) (KB/VCR [26]): 2.1

SMILES: CC[C@]1(O)C[C@H]2CN(CCc3c([nH]c4ccccc34)[C@@](C(=O)OC)(c3cc4c(cc3OC)N(C=O)[C@H]3[C@@](O)(C(=O)OC)[C@H](OC(C)=O)[C@]5(CC)C=CCN6CC[C@]43[C@@H]65)C2)C1 [VINCRISTINE]
- Activity (KB/VCR [27]): inactive
- Activity (KB/VCR [28]): inactive
- pIC50 ([5]; Homo sapiens, KB/VCR, 48 h): 5.83
- pIC50 ([5]; kb/vcr): 5.83
- pIC50 (KB [7]): 8.22
- Activity (KB/VCR [29]): inactive
